Bioassay records as filed in PubChem BioAssay.
Rad51 HR inh = human RAD51 strand exchange inhibitors, primary screen, biochemical, fluorescence. DNA repair protein RAD51 homolog 1 (Homo sapiens), Q06609. inhibition, % at 10 µM. 200,000 tested, 0.085% active. hRad51 DNA strand exchange, fluorescence dequenching. AID 1385, 2008;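 active = inhibition above 40% at the single screening dose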;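 note: 0% = DMSO control wells and 100% = blanks with heterologous ssDNA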
Target sequence (Q06609 whole entry, looked up): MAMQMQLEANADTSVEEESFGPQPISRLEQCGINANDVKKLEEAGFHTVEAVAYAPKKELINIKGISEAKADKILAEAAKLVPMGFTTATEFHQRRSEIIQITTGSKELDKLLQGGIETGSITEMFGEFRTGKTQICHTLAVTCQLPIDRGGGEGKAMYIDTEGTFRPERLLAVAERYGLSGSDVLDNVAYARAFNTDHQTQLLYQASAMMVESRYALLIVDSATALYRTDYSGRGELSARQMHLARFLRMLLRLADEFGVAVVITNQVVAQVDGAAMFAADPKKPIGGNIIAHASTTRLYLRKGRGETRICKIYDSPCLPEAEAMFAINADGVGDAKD
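Material: Human Rad51 nucleoprotein filaments preassembled on unlabelled ssDNA | Also added: Labelled 47-mer dsDNA for strand exchange | Dosing: Single dose, 10 µM final compound | Schedule: 30-min compound preincubation and 15-min exchange, both room temperature | Technique: Fluorescence dequenching at 485/520 nm | Measure: Percent inhibition relative to plate controls and blanks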
S1P4 antagonist = S1P4 receptor antagonists, primary screen, cell-based; 220,000 tested, 0.26% active; AID 1510, 2009; S1P4-expressing cells, antagonist mode, reporter read-out; inhibition, % at 4.98 µM; in the data active = inhibition above about 29%;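 note: 0% = wells stimulated with agonist and 100% = vehicle wells without agonist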
S1P3 antag = S1P3 receptor antagonists, primary screen, cell-based; AID 485, 2006; 170,000 tested, 0.27% active; Sphingosine 1-phosphate receptor 3 (Homo sapiens), Q99500; CHO S1P3 NFAT-BLA reporter, FRET fluorescence, antagonist mode; inhibition, % at 4.98 µM;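 active = inhibition above the plate cutoff, the mean inhibition of test wells on that plate plus 3 SD, cut at about 28% in these data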;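 note: cells challenged with S1P at its EC80 of 0.8 µM; blue over green emission ratio from cleaved BLA substrate after 4 h stimulation; 0% = S1P-stimulated wells and 100% = unstimulated DMSO-only wells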
Target sequence (Q99500 whole entry, looked up): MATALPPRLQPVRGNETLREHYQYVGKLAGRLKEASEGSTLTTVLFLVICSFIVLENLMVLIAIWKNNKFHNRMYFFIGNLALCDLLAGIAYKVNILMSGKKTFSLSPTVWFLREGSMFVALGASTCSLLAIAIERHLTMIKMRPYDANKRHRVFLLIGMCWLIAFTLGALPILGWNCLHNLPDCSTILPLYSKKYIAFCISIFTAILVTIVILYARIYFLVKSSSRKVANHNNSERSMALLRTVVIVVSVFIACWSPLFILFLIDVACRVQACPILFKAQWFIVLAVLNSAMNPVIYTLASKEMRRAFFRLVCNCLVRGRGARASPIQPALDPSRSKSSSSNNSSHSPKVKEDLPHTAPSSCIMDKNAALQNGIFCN
S1P4 ag = S1P4 receptor agonists, primary screen, cell-based; 220,000 tested, 0.35% active; activation, % at 4.98 µM; Sphingosine 1-phosphate receptor 4 (Homo sapiens), O95977; S1P4-expressing cell line, agonist reporter assay; in the data active = activation above about 11%;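 note: 0% = DMSO vehicle and 100% = reference agonist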
Biofilm kill mix = clotrimazole potentiators killing C. albicans biofilm, primary screen, 4-compound mixtures; inhibition, % at 7.6 µM; C. albicans biofilm persisters + clotrimazole, fluorescence viability; primary screen in compound mixtures of four per well; 120,000 tested, 0.02% active; AID 1242, 2008;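 active = inhibition above 30.3% in the primary screen of four-compound pools, then above 30% when the compound was retested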;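 note: compounds exposed to preformed 24 h biofilms for 48 h; 0% = untreated biofilm control and 100% = clotrimazole plus chlorhexidine kill blank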
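Probe or stimulus – Clotrimazole 50 µg/mL co-treatment · System – C. albicans biofilms · Schedule – 24 h biofilm formation, then 48 h compound exposure, 37 °C · Evaluation – percent inhibition of biofilm viability · Technique – 2-h Alamar Blue fluorescence, 535/590 nm excitation/emission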
HMGR II inh = inhibitors of E. faecalis class II HMGR, primary screen, biochemical, Enterococcus faecalis. HMG-CoA reductase (Enterococcus faecalis, mvaE). purified E. faecalis HMGR, NADPH absorbance 340 nm kinetic. inhibition, % at 10 µM. 190,000 tested, 0.41% active. AID 1066, 2008;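 active = inhibition above a set limit, the median over all tested compounds plus 3 SD, cut at about 9.5% in these data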;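 note: enzyme runs in reverse so mevalonate oxidation gives rising NADPH absorbance; 0% = complete reaction with DMSO and 100% = background rate lacking mevalonate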
* = called active by the depositor; . = not tested or not shown. In the library only some 1.2% were active in any assay of this set; here they are far more common.

SMILES	Rad51 HR inh	S1P4 antagonist	S1P3 antag	S1P4 ag	Biofilm kill mix	HMGR II inh
O=C(c1ccc(F)cc1)N1CCCC(c2ccccc2)C1 (stereo not drawn)	3.0	-12.2	-7.2	0.4	10.3	13.1*
S=C1NCCc2ccc(Cl)cc2C1c1ccccc1 (stereo not drawn)	0.3	13.0	.	-2.2	13.8	16.6*
C=CCN1C(=O)CS/C1=N/c1nccs1	-4.0	17.0	-20.1	0.9	.	-2.4
Cc1[nH]nc2c1C(c1ccc(O)cc1)C1=C(CC(C)(C)CC1=O)N2 (stereo not drawn)	2.3	-15.1	-8.9	-1.7	8.8	-2.4
COc1ccc(NC(=O)c2c(NC(=O)CNCc3ccco3)sc3c2CCC3)c(OC)c1	3.6	-55.2	70.1*	1.6	.	-0.5
COC(=O)c1sc(NC(=O)c2ccco2)nc1C	-0.7	-24.1	-7.6	0.6	.	-1.1
COc1ccccc1Sc1ccccc1/C=N/NC(N)=O	2.7	16.8	6.8	1.4	5.2	15.4*
O=C(Nc1ccc2cn[nH]c2c1)c1c(Cl)cccc1Cl	0.4	-12.8	4.1	-0.9	22.9	-2.5
Cc1ccc(C(=O)NCCc2ccncc2)cc1	3.8	8.1	.	-0.7	.	11.9*
CCOc1ccc(C2C(C#N)=C(N)Oc3cc(C)oc(=O)c32)cc1 (stereo not drawn)	-2.8	19.2	-20.0	-0.4	7.4	16.1*
COc1ccc(N=c2oc3cc(O)ccc3cc2C(=O)Nc2ccccn2)cc1OC	-6.7	-4.6	-26.1	2.2	13.3	-3.1
c1ccc(CSc2ccc(-c3cccs3)nn2)cc1	1.6	-12.9	8.2	2.4	11.8	-1.7
COC(=O)[C@@]1(Cc2ccc(F)cc2)[C@H]2c3cc(C(=O)N(C)C)n(Cc4nc5ccccc5[nH]4)c3C[C@H]2CN1C(=O)c1ccccc1	-0.3	12.3	8.2	-0.1	12.0	11.5*
CCn1cc(C(=O)O)c(=O)c2cc(F)c(N3CCN(S(=O)(=O)c4ccc(Br)cc4)CC3)cc21	-6.3	1.8	-12.7	3.4	13.2	10.3*
COC(=O)c1ccc(OC(=O)c2ccc(OC)cc2)c(OC)c1	11.7	-6.5	-3.5	-2.1	12.7	-7.9
COc1cc(/C=N/NC(=O)c2ccc(-c3ccccc3)cc2)cc(OC)c1OC	5.1	-6.4	-12.5	-0.5	7.5	12.5*
CCN(CC(=O)NCc1ccc(F)cc1)Cc1cc(=O)n2ccsc2n1	18.7	-19.0	1.3	2.7	11.5	1.8
COC(=O)c1sccc1NC(=O)Nc1cccc(Cl)c1Cl	-5.7	-1.8	.	-7.1	.	0.2
CC(Sc1cccc[n+]1[O-])C(=O)Nc1cccc([N+](=O)[O-])c1 (stereo not drawn)	0.4	-29.8	-13.1	-0.2	-3.3	-3.0
CSc1cccc(-n2cc(-c3ccc4c(c3)OCO4)[nH]c2=O)c1	-4.0	5.9	.	1.5	.	-1.6
CCC(Sc1ccccn1)C(=O)Nc1cccc([N+](=O)[O-])c1 (stereo not drawn)	.	-5.5	-7.9	-0.9	11.3	13.7*
CN1CCCN(C(=O)CC2(CC(=O)O)CCCC2)CC1	-1.0	10.3	-2.7	0.2	5.1	5.0
COc1ccc(C(=O)N/N=C/c2ccccc2C(=O)O)cc1OC	40.8*	-13.4	-7.1	-0.2	5.2	.
Cc1cc(N/C=C/C(=O)c2ccc(Br)cc2)no1	0.9	1.4	.	-0.2	6.8	-5.8
CSc1ccccc1NC(=O)C1CC(c2ccccc2O)=NO1 (stereo not drawn)	8.2	-3.8	82.2*	-2.4	.	-2.8
SMILES	Rad51 HR inh	S1P4 antagonist	S1P3 antag	S1P4 ag	Biofilm kill mix	HMGR II inh
O=Cc1cc(N=Nc2cccc(C(=O)O)c2)ccc1O	46.8*	7.2	1.0	0.6	-6.5	0.5
CCOC(=O)C1=C(c2ccccc2)NC(=S)NC1C (stereo not drawn)	.	-21.4	.	-5.8	.	-2.1
CC(=O)CC1=NC(C)(C)Cc2ccccc21	6.2	-16.0	-0.7	1.7	8.5	12.1*
CCOc1ccc(C2Oc3nc(SC)nnc3-c3ccccc3N2C(C)=O)cc1OC (stereo not drawn)	-3.2	-15.6	54.7*	1.5	.	-3.6
CCOC(=O)C1=C(N)n2c(s/c(=C/c3ccco3)c2=O)=C(C(=O)OC)C1c1ccco1 (stereo not drawn)	-5.2	-22.6	81.4*	0.9	.	0.3
Cc1cccc(C)c1NC(=O)CN1C(=O)NC(C)(CCc2ccccc2)C1=O (stereo not drawn)	3.8	-3.8	-28.7	-0.1	11.0	13.3*
CCOc1cc(N2CCOCC2)c(OCC)cc1NC(=O)c1cc(C)cc(C)c1	1.2	-1.2	-5.4	1.4	14.2	-2.9
CC(C)CC(=O)Nc1ccc2oc(-c3cccnc3)nc2c1	1.6	4.3	-42.4	-1.5	.	-1.4
Cc1cc(C)cc(-n2c3nc4ccccc4nc3c3c(=O)n(Cc4ccco4)cnc32)c1	-5.5	22.4	.	0.1	.	17.2*
N#Cc1c(/N=C/c2cccs2)sc2c1CCCCC2	3.4	-17.2	56.9*	1.6	.	-1.9
O=C(Nc1ccc(S(=O)(=O)N2CCOCC2)cc1)c1ccco1	-5.6	-20.3	-0.4	1.1	.	-7.3
CC(=O)Nc1ccccc1C(=O)N1CC(C)OC(C)C1 (stereo not drawn)	-0.8	-1.6	-10.2	0.7	.	-3.8
CCOC(=O)c1c(C)nc(C)c(C(=O)OCC)c1-c1cccc(N)c1	24.0	-1.7	0.5	0.0	6.2	-5.0
Cc1nc2ccccn2c(=O)c1CCN1CCC(C(=O)c2ccc(F)cc2)CC1	-11.2	-1.4	-10.1	81.1*	6.7	-1.8
CN1CCN(C(=O)CC2(CC(=O)O)CCCC2)CC1	4.1	10.4	-8.2	0.5	23.3	12.6*
COC(=O)C1=C(CSc2nncn2C)NC(=O)NC1c1cc(C)ccc1C (stereo not drawn)	14.2	-12.5	-58.3	1.4	.	-2.7
CCOC(=O)c1c(NC(=O)CSc2nnc(C)s2)sc2c1CCC(CC)C2 (stereo not drawn)	2.0	-8.4	.	3.8	12.8	14.0*
CC(=O)c1sc2nc(=O)c(C)nn2c1C	-0.2	-34.8	-28.4	0.9	.	-4.8
C(/CCc1ccccc1)=N\Nc1nc2ccccc2[nH]1	9.7	-1.7	21.4	-2.0	5.9	-3.8
O=C1NC2(CCc3ccccc32)C(=O)N1CCOc1ccc(Cl)cc1 (stereo not drawn)	9.3	13.4	.	0.3	.	0.4
Cc1ccc(OC(C)C(=O)N=Nc2c(O)[nH]c3ccc([N+](=O)[O-])cc23)cc1 (stereo not drawn)	.	-13.4	-5.0	0.3	13.5	1.7
O=C(O)CCCN1C(=O)/C(=C\c2ccco2)SC1=S	2.4	-2.9	-0.1	1.0	28.1	11.7*
CCCCOCCCNC(=O)c1ccc(OCC)cc1	.	-3.3	.	-0.3	.	10.3*
COc1ccc(-c2cc(-c3nnc(COC(=O)C4CC4C)o3)c3ccccc3n2)cc1OC (stereo not drawn)	2.1	-11.3	-6.5	1.6	14.6	-1.4
